We go through 15 compounds from ChEMBL document CHEMBL1944521, “Amide-modified prenylcysteine based Icmt inhibitors: Structure-activity relationships, kinetic analysis and cellular characterization” (Bioorg Med Chem, 2012).

Active and inactive are the calls of the source. The rule behind the calls is not given here.

For orientation: IC50 means the point on the concentration scale where inhibition reaches its midpoint. As a reminder, the inhibition is the drop in the measured response relative to a control, in per cent.

The target of test [1] is T1, Protein-S-isoprenylcysteine O-methyltransferase (Homo sapiens, UniProt O60725). Kind of test: Competitive inhibition of His-tagged human Icmt membrane protein over-expressed in Saccharomyces cerevisiae 2766 using [14C]-SAM and N-acetyl-S-farnesyl-l-cysteine as substrate measured after 30 mins by scintillation counting. The method in brief: (§1)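 Mode of inhibition: AFC concentration varied at fixed inhibitor levels in the His-hIcmt vapor diffusion assay (14C-SAM, 30 °C, 30 min). Three trials per inhibitor concentration were averaged and plotted as Lineweaver-Burk. KIC and KIU were derived from IC50 by Cheng–Prusoff as adapted by Cer et al.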

Test [2] addresses T1, Protein-S-isoprenylcysteine O-methyltransferase. Kind of test: Inhibition of His-tagged human Icmt membrane protein over-expressed in Saccharomyces cerevisiae 2766 using [14C]-SAM and N-acetyl-S-farnesyl-l-cysteine as substrate measured after 30 mins by scintillation counting.
The target is the same in test [3]. Kind of test: Noncompetitive inhibition of His-tagged human Icmt membrane protein over-expressed in Saccharomyces cerevisiae 2766 using [14C]-SAM and N-acetyl-S-farnesyl-l-cysteine as substrate measured after 30 mins by scintillation counting. The method in brief:
as §1

The target is the same in test [4]. Description: Activity at His-tagged human Icmt membrane protein over-expressed in Saccharomyces cerevisiae 2766 using [14C]-SAM as substrate at 25 uM by scintillation counting.
Test [5] shares this target. Description: Inhibition of His-tagged human Icmt membrane protein over-expressed in Saccharomyces cerevisiae 2766 using [14C]-SAM and N-acetyl-S-farnesyl-l-cysteine as substrate at 10 uM preincubated on ice and measured after 30 mins by scintillation counting.
The target is the same in test [6]. Description: Inhibition of Icmt in TCR-stimulated human Jurkat T cells assessed as inhibition of Ras-mediated Erk activation at 25 uM after 24 hrs by immunoblot analysis relative to control. It counts as cell-based. The method in brief: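 Jurkat cells were treated 24 h with compound (25 μM), vehicle or simvastatin (36.7 μM), then held with anti-CD-3ε (20 μg/mL) 15 min on ice and stimulated 10 min at 37 °C. Triton lysates were run on 6–15% gels and immunoblotted for phospho-Erk, with GAPDH as loading control. Bands were quantified by densitometry relative to control; three independent experiments.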
(In general: Immunoblotting shows a protein as a band on a membrane.)

Test [7] shares this target. Kind of test: Inhibition of Icmt-mediated GFP-K-Ras membrane localization in human Jurkat T cells at 0.1 uM after 24 hrs by fluorescent microscopic analysis. It counts as cell-based. The method in brief:
(§2)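 Jurkat E6.1 cells were electroporated with 20 μg GFP-K-Ras, then treated 24 h at 37 °C with DMSO, simvastatin (20 μM) or compound (0.1, 1, 10 μM). Cells were put on polylysine coverslips, fixed in 3% formaldehyde and viewed by fluorescence microscopy. Localization was scored visually as normal, partial or complete mislocalization in random fields of 100 cells; three independent experiments.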

For test [8] the target is unchanged. Kind of test: Inhibition of Icmt-mediated GFP-K-Ras membrane localization in human Jurkat T cells at 10 uM after 24 hrs by fluorescent microscopic analysis. It counts as cell-based. The method in brief:
as §2

Test [9] has the same target. Description: Inhibition of Icmt in TCR-stimulated human Jurkat T cells assessed as inhibition of Ras activation at 25 uM after 24 hrs by immunoblot analysis. It counts as cell-based. The method in brief:
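Jurkat cells were treated 24 h with compound (25 μM), vehicle or simvastatin (36.7 μM), then held with anti-CD-3ε (20 μg/mL) 15 min on ice and stimulated 10 min at 37 °C. GTP-Ras was pulled down from NP40 lysates on GST-RBD glutathione beads (30 min, 4 °C) and immunoblotted with anti-pan-Ras. Bands were quantified by densitometry; three independent experiments.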

T1 sequence (O60725 whole entry, the tested form may be a part): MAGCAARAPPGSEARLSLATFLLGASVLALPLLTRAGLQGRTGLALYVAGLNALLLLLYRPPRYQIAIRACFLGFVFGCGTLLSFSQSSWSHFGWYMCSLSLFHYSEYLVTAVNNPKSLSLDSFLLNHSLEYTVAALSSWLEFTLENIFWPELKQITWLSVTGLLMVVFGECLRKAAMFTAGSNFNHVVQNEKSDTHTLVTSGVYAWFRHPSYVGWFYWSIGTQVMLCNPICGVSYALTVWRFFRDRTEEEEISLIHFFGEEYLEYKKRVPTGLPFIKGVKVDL

In turn, `CC(C)=CCC/C(C)=C/CC/C(C)=C/CSC[C@H](NC(=O)c1ccccc1Oc1ccccc1)C(=O)O` registered a Kic in test [1] of 1.4 µM. Moreover, the IC50 in [2] (read-out: IC50) amounted to 6.2 µM. Besides, the Kiuc in test [3] was determined as 4.8 µM.

Regarding `CC(=O)N[C@@H](CSC/C=C(\C)CC/C=C(\C)CCC=C(C)C)C(=O)O`, in [2], the IC50 result is “Not Active”.

For `CCCCCCCCCCCSC[C@H](NC(=O)c1ccccc1Oc1ccccc1)C(=O)O`, the result in test [4] was inactive. The inhibition result in [5] was “Active”. The IC50 in test [2] (read-out: IC50) worked out at 210 µM.

Regarding `CC(C)=CCC/C(C)=C/CC/C(C)=C/CSC[C@H](NC(=O)c1ccccc1Sc1ccccc1)C(=O)O`, the outcome in test [4] was inactive. The inhibition entry in test [5] was “Active”. Further, in test [2] (read-out: IC50), the IC50 is 14.7 µM.

As for `CC(C)=CCC/C(C)=C/CC/C(C)=C/CSC[C@H](NC(=O)c1cccc(Oc2ccccc2)c1)C(=O)O`, in [4], the outcome was inactive. The IC50 in test [2] (read-out: IC50) was 22.6 µM.

`CC(C)=CCC/C(C)=C/CC/C(C)=C/CSC[C@H](NC(=O)c1cccc2c1oc1ccccc12)C(=O)O`: in test [4], the result was inactive. In addition, the inhibition result in test [5] is “Active”. Further, the IC50 in test [2] (read-out: IC50) turned out to be 58 µM.

Take `CC(C)=CCC/C(C)=C/CC/C(C)=C/CSC[C@@H](NC(=O)c1ccccc1Oc1ccccc1)C(=O)O`: the result in test [4] was inactive. For the same compound, in test [5], the inhibition entry is “Active”. In addition, in test [2] (read-out: IC50), the concentration for half-maximal inhibition (IC50) was found to be 7.8 µM.

As to `CC(C)=CCC/C(C)=C/CC/C(C)=C/CSC[C@H](NC(=O)c1ccccc1COCc1ccccc1)C(=O)O`, in test [4], the result was inactive. The inhibition result in test [5] was “Active”. The IC50 in test [2] (read-out: IC50) stood at 49 µM.

`CC(C)=CCC/C(C)=C/CC/C(C)=C/CC/C(C)=C/CSC[C@H](NC(=O)c1ccccc1Oc1ccccc1)C(=O)O`: the outcome in test [4] was inactive. In test [2] (read-out: IC50), the IC50 is 38 µM.

Regarding `CC(C)=CCC/C(C)=C/CC/C(C)=C/CSC[C@H](NC(=O)c1ccc(Oc2ccccc2)cc1)C(=O)O`, in test [4], the result was inactive. Further, the 50% inhibitory concentration (IC50) in test [2] (read-out: IC50) amounted to 63 µM.

For `CC(C)=CCC/C(C)=C/CC/C(C)=C/CSC[C@H](NC(=O)c1ccccc1COc1ccccc1)C(=O)O`, in [4], the outcome was inactive. The inhibition entry in test [5] was “Active”. In addition, the IC50 in test [2] (read-out: IC50) is 75 µM.

Regarding `CC(C)=CCC/C(C)=C/CC/C(C)=C/CSC[C@H](NC(=O)c1ccccc1OCc1ccccc1)C(=O)O`, in test [4], the outcome was inactive. In addition, the inhibition result in test [5] is “Active”. Also, the IC50 in test [2] (read-out: IC50) is 13.4 µM.

`CC(C)=CC/C(=C/CSC[C@H](NC(=O)c1ccccc1Oc1ccccc1)C(=O)O)CCc1ccc(-c2ccccc2)cc1`: in test [6], the fold change (FC) was 3. Moreover, the inhibition was 35% in test [7] and 75% in test [8]. The compound also yielded a Kic in test [1] of 0.5 µM. For the same compound, the IC50 in test [2] (read-out: IC50) was 2.5 µM. In [3], the Kiuc came out at 1.9 µM. In test [9], the inhibition entry is “Active”.

Turning to `CC(C)=CCC/C(C)=C/CC/C(C)=C/CSC[C@H](NC(=O)c1ccccc1Cc1ccccc1)C(=O)O`, the result in test [4] was inactive. In addition, the inhibition result in test [5] was “Active”. In addition, the IC50 in test [2] (read-out: IC50) came out at 38 µM.

In the case of `CC(C)=CCC/C(C)=C/CC/C(C)=C/CSC[C@@H](C(=O)O)N(C)C(=O)c1ccccc1Oc1ccccc1`, the result in test [4] was inactive. Moreover, the inhibition entry in [5] is “Active”. In addition, the IC50 in test [2] (read-out: IC50) amounted to 6.7 µM.
